Screening results (PubChem BioAssay)
This is a sample that favours compounds with a hit; in the whole collection about 1.4% have one here.
ZTA counter = ZTA (EBV) inhibition in EBNA-1 counter-screen; P03206; actives 0.15% (n = 320,000); ZTA-DNA binding, fluorescence polarization; AID 2234; inhibition, % at 11 µM; in the data active means inhibition above about 33%
Target sequence (P03206 whole entry, looked up): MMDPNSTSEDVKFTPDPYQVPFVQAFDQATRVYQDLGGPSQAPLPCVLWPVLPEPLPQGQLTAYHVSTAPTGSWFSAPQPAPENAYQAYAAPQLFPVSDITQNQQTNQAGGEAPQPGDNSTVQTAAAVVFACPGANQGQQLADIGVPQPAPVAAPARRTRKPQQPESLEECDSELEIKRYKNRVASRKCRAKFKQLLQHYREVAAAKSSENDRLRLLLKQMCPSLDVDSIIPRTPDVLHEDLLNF
NS3 helicase inh = inhibitors of HCV NS3 helicase, primary screen, biochemical, Cy5 molecular beacon fluorescence. Hepatitis C virus NS3 helicase. NS3 helicase DNA unwinding. inhibition, % at 10.9 µM. actives 0.56% (n = 290,000);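 active means inhibition above the mean of all tested compounds plus 3 SD, set per campaign, cut at about 35% in these data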
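Compound dosing – single dose, 10.9 µM nominal final, DMSO 0.8% final · System – NS3 helicase fragment of HCV · Buffer or medium – MOPS pH 6.5, MgCl2, DTT, Tween20, BSA · Signal – Cy5 beacon fluorescence read at start and 1 h · Also added – annealed dual-labelled DNA beacon duplex, ATP-started · Schedule – 1 h at 25 °C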
CTSL1 counter = Fasciola hepatica cathepsin L1 inhibitors, primary screen, counter-screen for PFM18AAP inhibitor project, biochemical, QFRET, fluorogenic peptide substrate. recombinant F. hepatica cathepsin L1, Z-Leu-Arg-MCA fluorescence. inhibition, % at 5.96 µM. actives 0.49% (n = 300,000);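 active means inhibition above the mean of all tested compounds plus 3 SD, set per screening campaign, cut at about 17% in these data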
EBNA-1 inh = EBNA-1 DNA-binding inhibitors, primary screen, biochemical, fluorescence polarization | inhibition, % at 14.8 µM | actives 0.34% (n = 300,000); in the data active means inhibition above about 28%
EBNA-1 confirm = EBNA-1 DNA-binding inhibitors, retest, confirmation, biochemical, fluorescence polarization, triplicate. shares compounds with EBNA-1 inh. Recombinant EBNA-1 DBD, Cy5-DNA fluorescence polarization. inhibition, % at 14.8 µM. actives 35% (n = 830). AID 2292, 2010;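 active means mean inhibition across replicates above a set limit taken from the earlier primary screen, cut at about 28% in these data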
ZTA counter trip = EBV Zta DNA binding inhibitors, counter-screen for EBNA-1 inhibitor project, biochemical, fluorescence polarization, triplicate; AID 2328, 2010; inhibition, % at 11.1 µM; Zta-ZRE DNA binding, Cy5 fluorescence polarization; 830 tested, under 10 active; shares compounds with EBNA-1 inh;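 active means mean inhibition over triplicates above a set limit taken from the primary EBNA-1 screen, cut at about 37% in these data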;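 further: purified full length Zta protein with Cy5 labeled ZRE DNA probe; inhibitors lower polarization by freeing the labeled DNA probe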
Each line names hits and unclear results; the compound was inactive in the other large screens (follow-up assays come after a bar, where shown); ! = repeats disagree.

CCOC(=O)N1CCc2c(sc(NC(=O)C3COc4ccccc4O3)c2C(N)=O)C1 (centres undefined)	EBNA-1 inh 29.4 | EBNA-1 confirm 56.2 | ZTA counter trip inactive
C=CCOc1cccc(CNCCCN2CCOCC2)c1	none
CCc1nc2nc(C)c(NS(=O)(=O)c3ccc(C)c(C)c3)c(=O)n2[nH]1	none
COc1ccc(CN(CCN(C)C)c2ccccn2)cc1	EBNA-1 inh active! | EBNA-1 confirm inactive | ZTA counter trip inactive
CCCN(CCC)C(=O)c1ccc2c(c1)S(=O)(=O)c1ccccc1C2=O	none
CCc1ccc(NC(=O)CCC(=O)Nc2nnc(C(C)C)s2)cc1	EBNA-1 inh 40.1 | EBNA-1 confirm inactive | ZTA counter trip inactive
O=C(CSc1nc2ncc(Cl)cc2[nH]1)c1c[nH]c2ccccc12	EBNA-1 inh 31.0 | EBNA-1 confirm inactive | ZTA counter trip inactive
COc1cccc(/C=N/NC(N)=S)c1OCc1ccccc1Cl	none
CCC(Sc1nc2ccsc2c(=O)n1-c1ccc(Cl)c(C)c1)C(=O)NCc1ccco1 (centres undefined)	none
Cc1cc(/C=C2\SC(=S)NC2=O)c(C)n1C	none
CCCn1nnnc1NCc1ccc(OC)cc1OC	none
CCCCn1c(=O)[nH]c(=O)c2c1nc(-c1ccc(-c3ccccc3)cc1)n2C	none
N#C/C(=C(/O)COC(=O)CSc1ccc2ccccc2c1)c1nc2ccccc2[nH]1	EBNA-1 inh 39.1 | EBNA-1 confirm inactive | ZTA counter trip inactive
CCOc1ccc2nc3ccc4[nH]onc4c3c2c1	EBNA-1 inh 31.1 | EBNA-1 confirm inactive | ZTA counter trip inactive
CCCC(=O)Nc1ccc2nc(SCC(=O)Nc3ccc(N4CCOCC4)c(Cl)c3)sc2c1	EBNA-1 inh 66.8 | EBNA-1 confirm 71.3 | ZTA counter trip inactive
NC(=O)c1c(-c2ccc(Cl)cc2Cl)csc1NC(=O)Cc1ccccc1	EBNA-1 inh 28.9 | EBNA-1 confirm inactive | ZTA counter trip inactive
C=CCOC(=O)C1=C(C)NC(=O)NC1c1ccc(OC(=O)c2ccco2)c(OC)c1 (centres undefined)	none
COc1ccc(-c2csc(N3C(=O)CNC3=S)n2)cc1	EBNA-1 inh 81.6 | EBNA-1 confirm 43.6 | ZTA counter trip inactive
CCCCn1c(CN2C(=O)c3ccccc3C2=O)nc2ccccc2c1=O	EBNA-1 inh 31.6 | EBNA-1 confirm 31.2 | ZTA counter trip inactive
CN(C)c1ccc(/C=C/C=C2/SC(=S)N(c3ccccc3)C2=O)cc1	none
CCOC(=O)C1=C(C)OC(N)=C(C#N)C1c1ccsc1 (centres undefined)	none
O=C(NC(=S)Nc1ccc(S(=O)(=O)N2CCCCCC2)cc1)c1cccs1	EBNA-1 inh 85.0 | EBNA-1 confirm 65.6 | ZTA counter trip inactive
CCNc1ccc(C(=O)OC(C(=O)NC(N)=O)C(C)C)cc1[N+](=O)[O-] (centres undefined)	EBNA-1 inh 32.7 | EBNA-1 confirm inactive | ZTA counter trip inactive
COc1cccc(-n2cc(C(=O)NCCCOC(C)C)c3ccccc3c2=O)c1	none
COc1ccc(/C=C/C(=O)c2c(C)nc3ccccn23)cc1	EBNA-1 inh 69.5 | EBNA-1 confirm 40.0 | ZTA counter trip inactive
COC(=O)c1c(NC(=O)c2ccccc2)sc2c1CC(C)(C)OC2	EBNA-1 inh 31.8 | EBNA-1 confirm inactive | ZTA counter trip inactive
CN(C)c1cc[n+](/C(C(=S)Nc2ccc(SC(F)F)cc2)=C(/[O-])c2ccccc2)cc1	EBNA-1 inh 57.6 | EBNA-1 confirm 43.4 | ZTA counter trip inactive
COc1ccc(-c2csc(N3C(=N)SCC3=O)n2)cc1	EBNA-1 inh 44.2 | EBNA-1 confirm inactive | ZTA counter trip inactive
COc1ccccc1C(=O)Nc1nnc(-c2ccc(F)cc2)s1	EBNA-1 inh active | EBNA-1 confirm inactive | ZTA counter trip inactive
Cn1c(CNC(=O)c2ccc(Cl)c(Cl)c2)nnc1SCC(=O)Nc1sc2c(c1C#N)CCCC2	EBNA-1 inh 30.9 | EBNA-1 confirm 38.9 | ZTA counter trip inactive
CC(=O)Nc1ccc(S(=O)(=O)Nc2cccc(N(C)S(C)(=O)=O)c2)cc1	none
O=C(Nc1ccc(N2CCOCC2)c(Cl)c1)c1cccnc1Cl	none
COc1ccc(-c2cc(C(=O)O)c3ccccc3n2)c(OC)c1	none
Cc1c(C(=O)c2ccc(N(C)C)cc2)c2ccccn2c1CCC#N	none
O=C(O)CCCC(=O)N1CCN(c2ncccn2)CC1	none
CCC(=O)N1CCN(c2ccccc2NC(=O)COc2ccc(C(C)C)cc2)CC1	EBNA-1 inh 72.6 | EBNA-1 confirm inactive | ZTA counter trip inactive
NS(=O)(=O)c1ccc(NC(=O)/C=C/c2ccc3c(c2)OCO3)cc1	EBNA-1 inh 43.8 | EBNA-1 confirm inactive | ZTA counter trip inactive
O=C1CC(SC(=NCc2ccc3c(c2)OCO3)Nc2ccccc2)C(=O)N1c1ccccc1 (centres undefined)	EBNA-1 inh 43.5 | EBNA-1 confirm inactive | ZTA counter trip inactive
c1ccc(C2Nc3cccc4cccc(c34)N2)cc1	none
COc1ccc(-n2nc(C(=O)Nc3ccc4c(c3)OCO4)c3ccccc3c2=O)c(OC)c1	EBNA-1 inh 29.3 | EBNA-1 confirm 35.4 | ZTA counter trip inactive
Cc1ccc(NC(=O)CN2C(=O)S/C(=C\c3cc(Cl)c(OCC(=O)O)c(Cl)c3)C2=O)cc1	none
Nc1nonc1NC(=O)CSc1ncccc1C(=O)O	none
O=c1cc(O)c2sc3nc4c(c(C(F)(F)F)c3c2[nH]1)CCCCC4	none
CCOc1ccc(C(=O)NCC(=O)OCCCOC(=O)CNC(=O)c2ccc(OCC)cc2)cc1	none
Cc1[nH]n(-c2ccccc2)c(=O)c1/C=N/N(c1ccccc1)c1ccccc1	none
O=C1CSC(c2ccccc2)N1c1ccc([N+](=O)[O-])cc1 (centres undefined)	none
Oc1cc2c(c(Cl)c1O)CCNCC2c1ccccc1 (centres undefined)	none (no result: NS3 helicase inh)
Cc1ccc(C(C)C)c(OCC(=O)NNC(=O)Nc2ccccc2)c1	none (no result: NS3 helicase inh)
CCn1c(COc2ccccc2C)nnc1SCC(=O)Nc1cc(C)on1	EBNA-1 inh 50.4 | EBNA-1 confirm inactive | ZTA counter trip inactive
CC1(C)OCC(C2CC(c3ccccc3)NS(=O)(=O)O2)O1 (centres undefined)	none
COc1cc(C(=O)Nc2cccc(-c3nc4cc(C)ccc4o3)c2C)cc(OC)c1OC	EBNA-1 inh 37.3 | EBNA-1 confirm inactive | ZTA counter trip inactive
Cc1cc(=O)[nH]c(SCC(=O)NCc2ccc3c(c2)OCO3)n1	none
